In ChEMBL document CHEMBL1122125, “Synthesis and in vivo antitumor activity of potential 5-fluorouracil prodrugs” (1982):

Experiments:
Format in all cases: functional
Mus musculus [1] = assay: Antitumor activity was determined for 7-day average percent weight change against P-388 leukemia in mice at a dose of 150 mg/kg
Summary of the method: (§1)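 Male B6D2F1J mice given 10⁶ P-388 cells ip on day 0, then treated ip once daily on days 1-4 (qd × 4), 5 mice per dose group. Compounds dosed in sterile saline, except one lipophilic thioether given in 10% Tween 80. Mice weighed on days 1 and 7; mean weight per mouse on day 1 and 7-day weight change reported in g and as percent.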

Mus musculus [2] = assay: Antitumor activity was determined for 7-day average percent weight change against P-388 leukemia in mice at a dose of 680 mg/kg; summary of the method: as §1
Mus musculus [3] = assay: Antitumor activity was determined for median survival of mice against P-388 leukemia in mice at a dose of 680 mg/kg
Summary of the method: (§2)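 Male B6D2F1J mice implanted ip with 10⁶ P-388 cells on day 0; test agents given ip on days 1–4 (qd × 4) in sterile saline, or in 10% Tween 80 for the lipophilic thioether. Groups of 5 treated mice, with 10–17 untreated controls per experiment. Mice weighed on days 1 and 7 to give the 7-day weight change in g and %. Survival recorded in days as median and range.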

Mus musculus [4] = assay: Antitumor activity was determined for 7-day average percent weight change against P-388 leukemia in mice at a dose of 340 mg/kg; summary of the method: as §1
Mus musculus [5] = assay: Antitumor activity was determined for average weight on day 1 against P-388 leukemia in mice at a dose of 680 mg/kg
Summary of the method: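 Male B6D2F1J mice, groups of 5, inoculated ip with 10⁶ P-388 cells on day 0. Drug given ip on days 1-4 (qd × 4) in sterile saline, or in 10% Tween 80 for the poorly water-soluble thioether. Average weight per mouse recorded on day 1, with reweighing on day 7 for percent weight change. Untreated control groups had 10-17 animals per experiment.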

Mus musculus [6] = assay: Antitumor activity was determined for average 7-day weight change against P-388 leukemia in mice at a dose of 170 mg/kg; summary of the method: as §1
Mus musculus [7] = assay: Antitumor activity was determined for average 7-day weight change against P-388 leukemia in mice at a dose of 75 mg/kg; summary of the method: as §1
Mus musculus [8] = assay: Antitumor activity was determined for average weight on day 1 against P-388 leukemia in mice at a dose 75 of mg/kg; summary of the method: as §1
Mus musculus [9] = assay: Antitumor activity was determined for median survival of mice against P-388 leukemia in mice at a dose of 75 mg/kg; summary of the method: as §2
Mus musculus [10] = assay: Antitumor activity was determined for average 7-day weight change against P-388 leukemia in mice at a dose of 150 mg/kg; summary of the method: as §1
Mus musculus [11] = assay: Antitumor activity was determined for average 7-day weight change against P-388 leukemia in mice at a dose of 300 mg/kg; summary of the method: as §1
Mus musculus [12] = assay: Antitumor activity was determined for average 7-day weight change against P-388 leukemia in mice at a dose of 600 mg/kg; summary of the method: as §1
Mus musculus [13] = assay: Percent increase in life span against P-388 leukemia in mice was determined at a dose of 680 mg/kg; conditions: P388
Summary of the method: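 Male B6D2F1J mice, 5 per dose group, received 10⁶ P-388 cells ip on day 0. Dosing was ip qd × 4 on days 1-4 in sterile saline, or 10% Tween 80 for the butyl thioether. Median survival times of treated (T) and untreated control (C, 10-17 mice) groups were compared: %ILS = [(T/C) − 1]100. Weights taken on days 1 and 7.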

Question: Which results are given for CC[C@H]1OC(n2cc(F)c(=O)[nH]c2=O)[C@H](O)[C@@H]1O (stereo partly drawn)?
Answer: Weight change (Mus musculus [1]): 7%; Weight change (Mus musculus [2]): -5%; Survival median (Mus musculus [3]): 17; Weight change (Mus musculus [4]): 5%; Average weight (Mus musculus [5]): 25.8 g mouse-1; Average weight (Mus musculus [6]): 1.6 g mouse-1; Average weight (Mus musculus [7]): 2 g mouse-1; Average weight (Mus musculus [8]): 21.8 g mouse-1; Survival median (Mus musculus [9]): 15; Average weight (Mus musculus [10]): 1.8 g mouse-1; Average weight (Mus musculus [11]): 0.6 g mouse-1; Average weight (Mus musculus [12]): -2.4 g mouse-1; ILS at 680 mg/kg (Mus musculus [13]): 54%
